KCNQ1 inh: inhibitors of human KCNQ1 channel, primary screen, cell-based, thallium flux, high-throughput; Potassium voltage-gated channel subfamily KQT member 1 (Homo sapiens), P51787; CHO-K1 KCNQ1, FluxOR thallium flux fluorescence; hits give high values; B-score at 10 µM; 310,000 tested, 1.3% active;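 active means compounds whose thallium flux B-score, printed positive for inhibition, exceeds three library SD while starting fluorescence stays within three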;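 further: channel opened by potassium depolarization with thallium stimulus after 20 min compound exposure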
KCNQ1 pot: potentiators or activators of KCNQ1 channel, primary screen, cell-based, thallium flux, high-throughput | CHO-K1 KCNQ1, thallium flux FluxOR fluorescence; hits give high values | B-score at 10 µM | 310,000 tested, 0.35% active | Potassium voltage-gated channel subfamily KQT member 1 (Homo sapiens), P51787;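 active means fluorescence ratio B-score, a plate-corrected score, at least three library SD, with initial intensity B-score within 5 SD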
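assay system = CHO-K1 cells stably expressing KCNQ1 | medium = assay buffer, equal DMSO in all wells | timing = 37 °C overnight plating, 90-min dark dye load, 20-min compound pretreatment | measured by = kinetic FluxOR thallium fluorescence, 10-s 1-Hz baseline, 110-s post-stimulus read | measure = fluorescence change relative to baseline, converted to B score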
KCNK9 block: KCNK9 potassium channel inhibitors, primary screen, HEK293 cells, thallium flux. B-score at 10 µM. FluxOR thallium flux fluorescence; hits give low values. 310,000 tested, 1.2% active;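 active means ratio B-score over 3 SD below the library mean, with starting fluorescence within 5 SD of its mean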;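 further: negative B-score means less thallium flux so channel inhibition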
Kir21 block: inhibitors of mouse Kir2.1 inward-rectifier potassium channel; HEK293-Kir2.1, FluxOR thallium flux fluorescence; hits give low values; B-score at 10 µM; 310,000 tested, 0.85% active; AID 1672, 2009;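 active means fluorescence ratio B-score at or below minus 3 SD of library scores, with starting-brightness B-score within 2 SD, cut at about -4.2 in these data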;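 further: channel flux triggered by added potassium and thallium sulfate stimulus; B-score of peak minus minimum fluorescence over baseline after thallium stimulus; more negative B-score means stronger Kir2.1 block with less thallium influx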
Target sequence (P35561 whole entry, looked up): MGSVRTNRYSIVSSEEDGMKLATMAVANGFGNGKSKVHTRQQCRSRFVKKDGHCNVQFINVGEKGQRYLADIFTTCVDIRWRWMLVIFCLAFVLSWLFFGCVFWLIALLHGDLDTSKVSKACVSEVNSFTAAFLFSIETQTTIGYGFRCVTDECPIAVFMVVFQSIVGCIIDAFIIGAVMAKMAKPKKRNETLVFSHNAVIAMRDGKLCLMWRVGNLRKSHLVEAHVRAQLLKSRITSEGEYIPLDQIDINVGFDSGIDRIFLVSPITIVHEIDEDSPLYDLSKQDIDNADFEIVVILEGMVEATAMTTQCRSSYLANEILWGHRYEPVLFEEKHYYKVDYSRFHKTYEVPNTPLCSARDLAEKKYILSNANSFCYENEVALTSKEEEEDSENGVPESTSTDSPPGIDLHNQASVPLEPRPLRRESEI
KCNK3 block: human KCNK3 channel inhibitors, primary screen, CHO cells, FluxOR thallium flux, B-score | FluxOR fluorescence; hits give low values | Potassium channel subfamily K member 3 (Homo sapiens), O14649 | 340,000 tested, 0.84% active | AID 602410, 2012 | B-score at 10 µM;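 active means B-score under library mean minus 4 SD, starting fluorescence ratio at most library mean plus 5 SD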;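 further: more negative B-score means stronger inhibition of thallium flux through KCNK3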
hERG rescue: hERG rescue from dofetilide block, primary screen, cell-based, CHO-hERG, FluxOR thallium flux, dofetilide IC70 | Voltage-gated inwardly rectifying potassium channel KCNH2 (Homo sapiens), Q12809 | dofetilide IC70 present | activation (rescue from dofetilide block), less the hit threshold, % at 10 µM | 310,000 tested, 0.51% active | AID 1511, 2009;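 active means activation above the mean of controls blocked by dofetilide plus 5 SD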;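 further: thallium influx through hERG after potassium depolarization seen as dye fluorescence rise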
KCNK9 inh conf: KCNK9 potassium channel inhibitors, confirmation, HEK293 cells, thallium flux, duplicate; inhibition, % at 10 µM; FluxOR thallium flux fluorescence; 4,900 tested, 43% active; shares compounds with KCNK9 block;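 active means thallium signal inhibited by more than 5 SD of the compound-free buffer control wells, on both duplicate plates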
Kir21 sel: mouse Kir2.1 channel inhibition, confirmation, selectivity assay for KCNK9 modulator project, cell-based, HEK293, thallium flux; shares compounds with KCNK9 block; Kir2.1 cells, FluxOR thallium flux fluorescence; inhibition, % at 10 µM; 4,900 tested, 4% active; AID 492993, 2010;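 active means thallium signal drop more than 5 SD beyond the mean of the no-compound control wells, seen in both duplicate plates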;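 further: signal is fluorescence rise after thallium addition divided by baseline fluorescence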
KCNK9 uninduced: thallium flux in non-induced HEK293 cells, confirmation, counter-screen for KCNK9 inhibitor project, cell-based, second counter screen, non-induced KCNK9-HEK293 | shares compounds with KCNK9 block | FluxOR thallium flux | inhibition, % at 10 µM | 4,900 tested, 40% active;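 active means thallium signal drop beyond 5 SD of the untreated control mean, on both duplicate plates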
Large screens that a line does not name were inactive (follow-up assays come after a bar, where shown); ! = not active in a repeat. Most compounds without a hit are left out; they make up all but 3.7% or so of the library.

CC(Sc1nnc(-c2ccco2)n1C)C(=O)N1C(C)CCCC1C (configuration not stated)	none
COc1cc(OC)cc(C(=O)Nc2cc(C)nn2-c2ccccc2)c1	none
Cc1c(CC(=O)NCCCO)c(=O)oc2cc3c(cc12)CCC(C)(C)O3	none
CC(=O)Nc1ccccc1-c1nc2ccc(C(=O)N3CCN(c4cccc(C)c4)C(C)C3)cc2[nH]c1=O (configuration not stated)	none
O=c1c2c(ncn2C2CCCC2)n(Cc2ccccc2)c(=O)n1CCOc1ccccc1	none | KCNK9 inh conf inactive | Kir21 sel inactive | KCNK9 uninduced inactive
Cc1cc(C(=O)CCC(=O)N(C)CC(=O)Nc2ccc(OC(F)(F)F)cc2)c(C)s1	none (no result: KCNQ1 inh, KCNQ1 pot, KCNK9 block, Kir21 block, hERG rescue)
Cc1nc(-c2cccc(NS(=O)(=O)c3cccc4ccccc34)c2)cs1	none
O=S(=O)(c1ccccc1F)N1CCN(CCc2ccccc2)CC1	none | KCNK9 inh conf inactive | Kir21 sel inactive | KCNK9 uninduced inactive
CC(C)CC1NC(=O)N(CC(=O)Nc2ccc3c(c2)OCCO3)C1=O (configuration not stated)	none (no result: KCNQ1 inh, KCNQ1 pot, KCNK9 block, Kir21 block, hERG rescue)
N=c1oc2ccc([N+](=O)[O-])cc2cc1C(=O)NCc1ccccc1	none
CCCCCCCCCCOC(=O)Cn1c(COc2ccc(OC)cc2)[n+](C)c2ccccc21	KCNQ1 inh 10, KCNK9 block -16.5, Kir21 block -8.59 | KCNK9 inh conf 70.0% | Kir21 sel 75.0% | KCNK9 uninduced 33.0%!
CSCC[C@H](NC(=O)N1CCn2c1nc1ccccc12)C(=O)NCc1ccccc1	none
Cc1ccc(C)c(OCCn2c(=O)c3c(ncn3C3CCCC3)n(Cc3ccccc3)c2=O)c1	none | KCNK9 inh conf inactive | Kir21 sel inactive | KCNK9 uninduced inactive
CC1CC(C)CN(S(=O)(=O)c2ccc3c(c2)CC(C)N3C(=O)C2CC2)C1 (configuration not stated)	none | KCNK9 inh conf inactive | Kir21 sel inactive | KCNK9 uninduced inactive
CC1(C(=O)OCC(=O)Nc2cccc(S(=O)(=O)NC3=NCCCCC3)c2)CC1(Cl)Cl (configuration not stated)	none
CN1C(=O)c2ccc(Oc3ccccc3)cc2C1=O	none
CCCc1nnc(SCC(=O)Nc2ccc(NC(C)=O)cc2)n1-n1cccc1	none
O=C(CC1C=Cc2ccccc2N1C(=O)c1ccccc1)c1ccccc1 (configuration not stated)	KCNK9 block -13 | KCNK9 inh conf 30% | Kir21 sel inactive | KCNK9 uninduced inactive
COc1cccc(C2Oc3ccccc3C3CC(c4cccs4)=NN32)c1 (configuration not stated)	KCNK9 block -12.3 | KCNK9 inh conf 60.5% | Kir21 sel inactive | KCNK9 uninduced inactive
N=c1c2c(-c3ccccc3)c(-c3ccccc3)n(Cc3ccco3)c2ncn1Cc1ccccc1	KCNQ1 inh 10, KCNK9 block -15.4, Kir21 block -5.91 | KCNK9 inh conf 59.5% | Kir21 sel 52.0% | KCNK9 uninduced 27.5%
COc1cc(OCc2ccccc2)c(C(=O)/C=C/c2ccc3c(c2)OCO3)c(OC)c1OC	KCNK9 block -8.86 | KCNK9 inh conf inactive | Kir21 sel inactive | KCNK9 uninduced 35.0%
CCC(=O)NC1(C(F)(F)F)C(=O)Nc2c1c(=O)[nH]c(=O)n2CC(C)C (configuration not stated)	none
CCC(C)Sc1nnc(NC(=O)c2ccco2)s1 (configuration not stated)	none
CSc1nc(C(=O)N2CCCC(Nc3ccc(C)c(C)c3)C2)cs1 (configuration not stated)	none | KCNK9 inh conf inactive | Kir21 sel inactive | KCNK9 uninduced inactive
COc1ccc(NC(=O)C(c2ccc(OC)cc2)N(Cc2ccco2)C(=O)CC2NC(=O)NC2=O)cc1 (configuration not stated)	none
CCc1cc(-c2nc(N)ncc2-c2csc(C)n2)c(O)cc1OC	none
O=C(Nc1cccc([N+](=O)[O-])c1)c1cnccn1	none
COC(=O)C1=C(C)N(Cc2ccc(C)cc2)C(=O)/C1=C\c1ccc(O)c(OC)c1	KCNK9 block -8.92 | KCNK9 inh conf 62.5% | Kir21 sel inactive | KCNK9 uninduced 40.0%
COc1ccccc1/C=C/CN1CCCC(CO)(Cc2cccc(Cl)c2)C1 (configuration not stated)	none | KCNK9 inh conf inactive | Kir21 sel inactive | KCNK9 uninduced inactive
Cc1cc2c(cc1S(=O)(=O)N1CCN(c3cccc(C)c3C)CC1)OCCN2C	none | KCNK9 inh conf inactive | Kir21 sel inactive | KCNK9 uninduced inactive
CCc1nc2c(s1)CCc1onc(-c3ccc(Cl)cc3)c1-2	KCNK9 block -12.9 | KCNK9 inh conf 69.5% | Kir21 sel inactive | KCNK9 uninduced 37.5%
CCn1c(C(=O)N2CCc3ccccc3C2)cc2sccc21	none | KCNK9 inh conf inactive | Kir21 sel inactive | KCNK9 uninduced inactive
Cc1cccc(N2CCN(C(=O)c3c(C)nn(Cc4ccccc4Cl)c3C)CC2)c1C	none | KCNK9 inh conf inactive | Kir21 sel inactive | KCNK9 uninduced inactive
CCc1cc(C(c2ccc(OC)c(OC)c2)N2CCOCC2)c(NC(=O)c2ccccc2)s1 (configuration not stated)	none | KCNK9 inh conf inactive | Kir21 sel inactive | KCNK9 uninduced inactive
CCOCCCNC(=O)CN1C(=O)C(CC)Oc2ccccc21 (configuration not stated)	none
CCN1c2ccccc2-c2nc3ccccc3n2C1c1cccs1 (configuration not stated)	KCNK9 block -9.3 | KCNK9 inh conf 59% | Kir21 sel inactive | KCNK9 uninduced 62%
Cc1ccc(S(=O)(=O)N(CC(=O)N/N=C/c2ccco2)Cc2ccccc2)cc1	none
Clc1ccc(C(c2nnnn2C2CCCCC2)N(Cc2cccnc2)Cc2ccco2)cc1 (configuration not stated)	KCNK9 block -11 | KCNK9 inh conf inactive | Kir21 sel inactive | KCNK9 uninduced 45%
COc1ccc(-c2csc(NC(=O)c3ccco3)n2)cc1	KCNK9 block -8.69 | KCNK9 inh conf inactive | Kir21 sel inactive | KCNK9 uninduced inactive
Cc1ccc(NC(=O)c2cc(-c3ccccc3)nn2-c2ccccc2)cc1	none | KCNK9 inh conf inactive | Kir21 sel inactive | KCNK9 uninduced inactive
C=CCc1cc(C(=O)N2CCCCC2)ccc1O	none
